What all share (assay type): functional
One assay concerns SW-620. Description: Growth inhibition of human SW620 cells after 48 hrs by Sulforhodamine B assay. Particulars: SW-620, 48 h. The method, boiled down:
(§1)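 Cells were preincubated 24 h at 37 °C, 5% CO2, and a time-zero plate was TCA-fixed. Five concentrations were made by serial dilution from a DMSO stock (400-fold the top concentration) and incubated 48 h. Adherent cells were fixed with 10% final TCA and suspension cells with 16%. Plates were stained with 0.4% SRB and read at 515 nm. GI50 is the concentration giving 50% reduction in net protein increase versus control.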
For orientation: In SRB staining, fixed cells bind dye roughly in proportion to their protein.

A further assay concerns A549. The experiment in a line: Growth inhibition of human A549/ATCC cells after 48 hrs by Sulforhodamine B assay. Particulars: A549, 48 h. The method, boiled down: (§2)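 Five-concentration SRB assay using 10-fold or ½-log serial dilutions from a DMSO stock. Exposure is 48 h at 37 °C in 5% CO2 after 24 h preincubation. TCA fixation is followed by SRB staining and a reading at 515 nm. Percentage growth is computed from time-zero, control and treated absorbances. GI50 is the concentration where [(Ti−Tz)/(C−Tz)]×100 = 50, read from the plot against log concentration.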

The subject of the next assay is MDA-MB-435. The experiment in a line: Growth inhibition of human MDA-MB-435 cells after 48 hrs by Sulforhodamine B assay. Particulars: MDA-MB-435, 48 h. The method, boiled down: as §2
Another assay concerns HCT-15. The experiment in a line: Growth inhibition of human HCT15 cells after 48 hrs by Sulforhodamine B assay. Particulars: HCT-15, 48 h. The method, boiled down: as §2
A further assay deals with ACHN. Description: Growth inhibition of human ACHN cells after 48 hrs by Sulforhodamine B assay. The procedure, abridged: as §2
The next assay deals with NCI-H226. Description: Growth inhibition of human NCI-H226 cells after 48 hrs by Sulforhodamine B assay. As to conditions: NCI-H226, 48 h. The procedure, abridged:
as §1

Another assay relates to MOLT-4. Description: Growth inhibition of human MOLT4 cells after 48 hrs by Sulforhodamine B assay. As to conditions: MOLT-4, 48 h. The procedure, abridged: as §1
For a further assay, the system named is BT-549. Description: Growth inhibition of human BT549 cells after 48 hrs by Sulforhodamine B assay. As to conditions: BT-549, 48 h. The procedure, abridged: as §2
A further assay relates to HL-60(TB). The experiment in a line: Growth inhibition of human HL-60(TB) cells after 48 hrs by Sulforhodamine B assay. Particulars: HL-60, 48 h. The procedure, abridged: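 Suspension cells pre-incubated 24 h at 37 °C, 5% CO2 before drug addition, with a time-zero plate fixed then. DMSO stocks diluted in medium with gentamicin to five concentrations (10-fold or ½-log steps); 48 h exposure. Settled cells fixed with TCA (final 16%), stained with SRB, dye dissolved in 10 mM Tris base, read at 515 nm. GI50 solved from [(Ti−Tz)/(C−Tz)]×100 = 50.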

Where only a bound is given, the exact number is not on record here.

With `O=c1[nH]c(-c2ccncc2)nc2sc3c(c12)CCCCCC3`, the GI50 with SW-620, in the assay on A549, in the assay on MDA-MB-435, in the assay with HCT-15, with ACHN and in the assay with NCI-H226 was above 100 µM throughout. For the same compound, the GI50 in the assay with MOLT-4, with BT-549 and with HL-60(TB) was above 100 µM in each case.

For `c1ccc(-c2nc(N3CCOCC3)c3c4c(sc3n2)CCCCCC4)nc1`, the GI50 is 8.91 µM in the assay with SW-620; 3.55 µM in the assay on A549; 4.79 µM in the assay on MDA-MB-435; 3.39 µM with HCT-15; 4.47 µM in the assay with ACHN; 5.01 µM in the assay on NCI-H226. Besides, the GI50 in the assay on MOLT-4 is 3.8 µM; with BT-549, 4.37 µM; in the assay on HL-60(TB), 4.47 µM.

Turning to `NNc1nc(-c2ccccn2)nc2sc3c(c12)CCCCCC3`, the GI50 was 4.57 µM in the assay with SW-620; 3.16 µM with A549; 5.13 µM in the assay with MDA-MB-435; 1.12 µM in the assay with HCT-15; 4.9 µM in the assay on ACHN; 10.2 µM in the assay on NCI-H226. Besides, the GI50 with MOLT-4 was 3.63 µM; in the assay with BT-549, 9.77 µM; in the assay with HL-60(TB), 4.47 µM.

Regarding `COc1ccc(N2CCN(c3nc(-c4ccccn4)nc4sc5c(c34)CCCCCC5)CC2)cc1`, the GI50 is 5.13 µM in the assay on SW-620; 3.24 µM in the assay with A549; 5.5 µM in the assay on MDA-MB-435; 4.27 µM in the assay with HCT-15; 5.13 µM with ACHN; 6.46 µM in the assay on NCI-H226. Further, the figures for the 50% growth inhibitory concentration (GI50) in the assay on MOLT-4, in the assay with BT-549 and in the assay with HL-60(TB) were 3.24 µM, 6.92 µM and 4.07 µM, respectively.

For `CN1CCN(c2nc(-c3ccncc3)nc3sc4c(c23)CCCCCC4)CC1`, the GI50 was 12 µM in the assay on SW-620; 11.5 µM in the assay with A549; 11.7 µM in the assay on MDA-MB-435; 11.2 µM with HCT-15; 7.94 µM with ACHN; 10.5 µM in the assay on NCI-H226. Besides, the GI50 with MOLT-4 is 3.8 µM; in the assay on BT-549 it was 6.31 µM; in the assay on HL-60(TB) it was 12.6 µM.

Take `O=c1[nH]c(-c2ccccn2)nc2sc3c(c12)CCCCCC3`: the concentration for 50% growth inhibition (GI50) with SW-620 is 4.9 µM; with A549, 2.57 µM; in the assay on MDA-MB-435, above 100 µM; in the assay with HCT-15 it was 2.34 µM; with ACHN, 5.25 µM; in the assay on NCI-H226 it was above 100 µM. Moreover, the concentration for 50% growth inhibition (GI50) was 2.4 µM with MOLT-4, 5.62 µM in the assay with BT-549 and 3.39 µM in the assay on HL-60(TB).

The GI50 is the concentration at which growth is held to half of that of the control. Low values mean greater sensitivity of the cells, high ones lower sensitivity of the cells.
